DNMT1 inh = inhibitors of human DNMT1; P26358; DNMT1 molecular beacon, Hinp1I cleavage, fluorescence; inhibition (reported as % activation of signal), % at 10 µM; hit rate 0.83% among 360,000; AID 588458; in the data active = inhibition above about 50%
Rpn11 inh = Rpn11 (human) deubiquitinase inhibition; O00487; human 26S proteasome, Ub4-pepOG fluorescence polarization; 20S core pre-blocked with epoxomicin; inhibition, % at 20 µM; hit rate 0.59% among 360,000;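 active = inhibition at 20 µM, scaled to each plate's controls, above about 33%, limit read from the data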
Target sequence (O00487 whole entry, looked up): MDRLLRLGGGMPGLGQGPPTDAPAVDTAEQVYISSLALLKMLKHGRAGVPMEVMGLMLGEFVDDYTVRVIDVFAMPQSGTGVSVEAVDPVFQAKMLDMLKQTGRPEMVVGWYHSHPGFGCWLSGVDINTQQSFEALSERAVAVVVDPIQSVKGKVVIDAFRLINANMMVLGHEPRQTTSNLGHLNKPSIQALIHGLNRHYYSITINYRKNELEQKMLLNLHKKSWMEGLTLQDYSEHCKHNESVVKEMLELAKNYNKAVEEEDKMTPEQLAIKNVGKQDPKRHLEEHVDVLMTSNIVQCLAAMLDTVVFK
LMPTP inh = LMPTP (human) inhibition | recombinant LMPTP-A, OMFP fluorogenic substrate, fluorescence intensity | inhibition, % at 20 µM | hit rate 0.22% among 360,000;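 active = compounds that cut the enzyme signal by at least half of the control window in the single-dose screen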
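Test system – LMPTP-A enzyme · Amount – LMPTP-A at 0.625 nM final in the reaction · Buffer or medium – Bis-Tris pH 6.0, DTT, detergent · Reagent – OMFP 400 µM · Doses – single 20 µM dose · Schedule – reaction 50 min, room temperature, dark · Detection – fluorescence intensity of OMFP turnover product · Evaluation – percent inhibition versus substrate-only and uninhibited controls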
STEP block = inhibitors of human striatal-enriched phosphatase STEP; hit rate 0.25% among 360,000; inhibition, % at 20 µM; recombinant STEP, OMFP fluorogenic substrate, fluorescence; P54829;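 active = inhibition at 20 µM, scaled per plate between control wells, above about 37%, limit read from the data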
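Measure: Control-normalized % inhibition with plate pattern correction | Test system: STEP phosphatase, cell-free reaction | Medium: pH 6.0 Bis-Tris with DTT and Tween 20 | Technique: Fluorescence, 480/540 nm | Times: Reaction 20 min, ambient temperature | Doses: Single compound dose of 20 µM, 1% DMSO final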
Scp1 inh = blocks human Scp-1 phosphatase activity | AID 493091 | inhibition, % at 20 µM | hit rate 0.88% among 340,000 | Recombinant Scp1, phosphopeptide, malachite green phosphate absorbance;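 active = inhibition above about 50% at 20 µM, limit read from the data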
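Test system – truncated SCP-1 phosphatase (76-261aa) · Reagent – Phosphorylated 17-residue peptide substrate · Incubation – 45 min room-temperature reaction, 5 min colour, 30 min stabiliser · Detection – colorimetric phosphate reagent with accelerator and stabiliser, absorbance at 630 nm · Measure – % inhibition at 20 µM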
SUMO1-SIM PPI = modulators of human SUMO1-mediated protein-protein interactions | P63165 | SUMO1 binding to a labelled peptide, TR-FRET, 1 h | inhibition, % at 20 µM | hit rate 0.33% among 360,000 | AID 602429; in the data active = inhibition above about 37%
Target sequence (P63165 whole entry, looked up): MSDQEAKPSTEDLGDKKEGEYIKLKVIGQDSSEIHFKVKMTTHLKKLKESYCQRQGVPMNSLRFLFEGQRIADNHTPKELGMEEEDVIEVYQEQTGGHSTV
DNMT1 confirm = confirmation of human DNMT1 inhibitors; shares compounds with DNMT1 inh; DNMT1 molecular beacon HinP1I cleavage, fluorescence; inhibition, % at 10 µM; hit rate 8% among 2,300; AID 602385;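 active = average inhibition of at least 30% in the single-concentration confirmation test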
DNMT1 interf = beacon fluorescence artifact counter-screen; shares compounds with DNMT1 inh; DNMT1 molecular beacon spectral interference counterscreen, fluorescence 485/520; activation (fluorescence interference), % at 10 µM; hit rate 1% among 2,300;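 active = activation of at least 30% at 10 µM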;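 note: DNMT1 catalytic domain with a HinP1I cleavage step and a FAM/dabcyl DNA beacon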
Large screens that a line does not name were inactive (follow-up assays come after a bar, where shown). Only some compounds are listed: those with a hit (about 2.3% of all), similar ones and a draw of the others.

CCC(CC)C(=O)N(C)c1c(C)nc2c(OCc3ccccc3C)cccn12	DNMT1 inh 68 (no result: Scp1 inh) | DNMT1 confirm inactive | DNMT1 interf inactive
O=C(CSc1nnnn1-c1ccccc1)NC(=O)NCc1ccco1	DNMT1 inh 68.2 | DNMT1 confirm inactive | DNMT1 interf inactive
NC(=S)NN=C1c2cc(Cl)ccc2-c2c1cc(Cl)cc2[N+](=O)[O-]	DNMT1 inh 51 | DNMT1 confirm inactive | DNMT1 interf inactive
COc1ccc(-c2ccc3c(=O)cc(-c4ccsc4)oc3c2)cn1	DNMT1 inh 53 (not shown: Rpn11 inh) | DNMT1 confirm inactive | DNMT1 interf inactive
O=C1CC(N(C(=O)c2ccco2)c2cccc(Cl)c2)C(=O)N1c1cccc(Cl)c1 (centres undefined)	none
CC[N+](C)(CC)CCOC(=O)C(O)(c1ccccc1)C1CCCCC1 (centres undefined)	none
COc1ccc2oc(=O)c(C(=O)NCc3cccnc3)cc2c1	DNMT1 inh 51.2 | DNMT1 confirm inactive | DNMT1 interf inactive
CCOc1ccc(C(=O)c2cc3ccc(O)cc3oc2=O)cc1	none
Cc1nc(SCCC(C)C)c([N+](=O)[O-])[nH]1	DNMT1 inh 94 | DNMT1 confirm inactive | DNMT1 interf inactive
N#C/C(=C\c1c(N2CCC(C(N)=O)CC2)nc2ccccn2c1=O)S(=O)(=O)c1ccc(Cl)cc1	none
CN1C(=O)/C(=N\OC(=O)c2cccc3ccccc23)c2ccccc21	none
O=C(O)c1cc([N+](=O)[O-])ccc1-c1ccc([N+](=O)[O-])cc1C(=O)O	DNMT1 inh 61 (no result: Scp1 inh) | DNMT1 confirm inactive | DNMT1 interf inactive
O=C(Nc1cccc(Oc2ccc(C(=O)O)c(C(=O)O)c2)c1)c1ccc(-c2ccccc2)cc1	DNMT1 inh 53 | DNMT1 confirm inactive | DNMT1 interf inactive
CC(C)Oc1ccc(S(=O)(=O)N2CCOCC2)cc1NC(=O)Cc1c(F)cccc1Cl	DNMT1 inh 90 | DNMT1 confirm inactive | DNMT1 interf inactive
Cc1cc(C)cc(OCC(=O)Nc2ccc3c(c2)C(=O)c2ccccc2C3=O)c1	none
Nc1nc(-c2ccco2)c(-c2ccco2)s1	DNMT1 inh 51.2 | DNMT1 confirm inactive | DNMT1 interf inactive
C/C(=N\NC(=O)c1cc(-c2cccc([N+](=O)[O-])c2)n[nH]1)c1ccc(F)cc1	none
CNc1ccc(C(=O)OCC(=O)Nc2ccnn2C(C)C)cc1[N+](=O)[O-]	none
O=C(O)c1cccc(NC(=S)NC(NC(=O)c2ccccc2[N+](=O)[O-])C(Cl)(Cl)Cl)c1 (centres undefined)	none
CCOC(CNC(=O)Cn1nc(C)c2ccccc21)OCC	none
NC(=S)N/N=C/c1coc2c(ccc3ccccc32)c1=O	DNMT1 inh 54.6 | DNMT1 confirm inactive | DNMT1 interf inactive
Cc1ccc(C(=O)N/N=C/c2cc(Br)ccc2O)cn1	none
CC(/C=C/c1ccco1)=N/NC(=O)c1ccc(C)nc1	none
CCOC(=O)C1=C(C)N=C2SC(C)C(=O)N2C1c1ccc(OCC)c(OCC)c1 (centres undefined)	none
O=C(N/N=C/c1coc2ccccc2c1=O)c1cn(-c2ccccc2)nc1-c1ccc(F)cc1	DNMT1 inh 59.5 | DNMT1 confirm inactive | DNMT1 interf inactive
C=CCNC(=O)COC(=O)CCC(=O)c1cccs1	DNMT1 inh 64 | DNMT1 confirm inactive | DNMT1 interf inactive
CCN(C(=O)c1cc2c(=O)[nH]c3ccc(C)cc3c2s1)c1ccccc1F	DNMT1 inh 63.4 | DNMT1 confirm inactive | DNMT1 interf inactive
O=C(COc1ccccc1Cl)Nc1ccc2[nH]c(=O)[nH]c2c1	none
CCOC(=O)/C(C#N)=C/c1ccc(OCC(=O)Nc2ccc(C)c(C)c2)c(OC)c1	DNMT1 inh 54 | DNMT1 confirm inactive | DNMT1 interf inactive
